ChEMBL document CHEMBL4145675, “2-Phenylquinoline S. aureus NorA Efflux Pump Inhibitors: Evaluation of the Importance of Methoxy Group Introduction” (J Med Chem, 2018)

Assays:
Staphylococcus aureus [1] = assay: Antimicrobial activity against mepA deficient Staphylococcus aureus SA-K2885 by microdilution method; type: organism-based; conditions: in vivo
Outline: (§1)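 CLSI broth microdilution MIC of the compound alone in norA-deleted strains. SA-K2885 carries empty pALC2073 and SA-K2886 carries pALC2073-mepA (xyl/tetO promoter). 0.05 µg/mL tetracycline was present throughout to induce.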

Staphylococcus aureus [2] = assay: Antimicrobial activity against mepA overexpressing Staphylococcus aureus SA-K2886 by microdilution method; type: organism-based; conditions: in vivo; outline: as §1

CC[n+]1c(-c2ccccc2)c2cc(N)ccc2c2ccc(N)cc21.[Br-] [HOMIDIUM BROMIDE]
MIC (Staphylococcus aureus [1]): 0.63 µg/mL | MIC (Staphylococcus aureus [2]): 25 µg/mL
